{"source": "paper PMC4982705", "about": "(Biochemical pharmacology, 2016)", "assay_in_all_cases": "intrinsic fluorescence titration", "format_in_all_cases": "binding", "key": {"[1]": {"target": "SULT1B1-K266E/E275K heterodimer (Homo sapiens, UniProt O43704, E275K/K266E)", "sequence (O43704 whole entry K266E)": "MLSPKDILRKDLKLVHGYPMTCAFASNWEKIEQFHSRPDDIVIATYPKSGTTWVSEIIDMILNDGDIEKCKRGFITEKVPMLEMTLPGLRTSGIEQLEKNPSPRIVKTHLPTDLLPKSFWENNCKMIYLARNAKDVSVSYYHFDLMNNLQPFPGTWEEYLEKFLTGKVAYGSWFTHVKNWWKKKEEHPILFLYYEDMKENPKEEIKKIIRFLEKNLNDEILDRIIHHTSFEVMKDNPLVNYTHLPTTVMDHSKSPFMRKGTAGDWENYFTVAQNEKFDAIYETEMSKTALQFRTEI", "sequence (O43704 whole entry E275K)": "as the sequence (O43704 whole entry K266E) above, with E266K, E275K counted along it", "summary_of_the_method": "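His-tagged K266E and E275K SULT1B1 subunits were purified separately from E. coli, then co-incubated at normalized concentrations for 1 h on ice to form the heterodimer. 0.20 µM enzyme in 10 mM sodium phosphate pH 7.8, 10% glycerol, 150 mM NaCl. PAP added stepwise; intrinsic fluorescence (ex 282/em 338) averaged over 15 s after 15 s mixing. Kd from one-site hyperbolic fit; triplicate.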"}, "[2]": {"target": "SULT1B1 (hSULT1B1, wildtype) (Homo sapiens, UniProt O43704, E275K/H109Y)", "sequence (O43704 whole entry H109Y/E275K)": "as the sequence (O43704 whole entry K266E) above, with H109Y, E266K, E275K counted along it", "summary_of_the_method": "(§1)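 Ligand: PAP (cofactor product). Protein: N-terminal 6xHis human SULT1B1, expressed in E. coli BL21-DE3-RIL (IPTG, 20°C) and purified on Ni-NTA. 0.20 µM enzyme in 10 mM sodium phosphate pH 7.8, 10% glycerol, 150 mM NaCl. PAP titrated in; each step mixed 15 s, then intrinsic fluorescence (ex 282, em 338) read for 15 s. Kd from one-site hyperbolic fit; triplicate runs.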"}, "[3]": {"target": "SULT1B1 (hSULT1B1, wildtype) (Homo sapiens, UniProt O43704)", "sequence (O43704 whole entry)": "as the sequence (O43704 whole entry K266E) above, with E266K counted along it", "summary_of_the_method": "as §1"}, "[4]": {"target": "SULT1B1 (hSULT1B1, wildtype) (Homo sapiens, UniProt O43704, E275K)", "sequence (O43704 whole entry E275K)": "as the sequence (O43704 whole entry K266E) above, with E266K, E275K counted along it", "summary_of_the_method": "as §1"}, "[5]": {"target": "SULT1B1 (hSULT1B1, wildtype) (Homo sapiens, UniProt O43704, K266E)", "sequence (O43704 whole entry K266E)": "as the sequence (O43704 whole entry K266E) above"}}}
{"smiles": "Nc1ncnc2c1ncn2[C@@H]1O[C@H](COP(=O)(O)O)[C@@H](OP(=O)(O)O)[C@H]1O", "note": "[PAP, 3′,5′-diphosphoadenosine]", "values": [{"measurement": "Kd", "setting": "[1]", "value": "180 ± 6", "unit": "nM"}, {"measurement": "Kd", "setting": "[2]", "value": "668 ± 31", "unit": "nM"}, {"measurement": "Kd", "setting": "[3]", "value": "106 ± 9", "unit": "nM"}, {"measurement": "Kd", "setting": "[4]", "value": "80 ± 9", "unit": "nM"}, {"measurement": "Kd", "setting": "[5]", "value": 1470, "unit": "nM"}]}
